Data on 38 variants can be found in the RNAGym collection of RNA variant scans (doi:10.1126/science.aae0568).

Variants at the floor of the assay were thinned out.

To fix the notation:
B1: tRNA (parent)
chain: GUUCCGUUGGCGUAAUGGUAACGCGUCUCCCUCCUAAGGAGAAGACUGCGGGUUCGAGUCCCGUACGGAACG

Variants of B1 are the subject of the data set. Kind of data set: yeast fitness relative to wild type (ratio to wild type); higher = fitter; tRNA-Arg(CCU), competitive growth, 37 C, YPD. A digest of the protocol:
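Genotype frequency changes were the basis for Darwinian fitness relative to wild type. The frequencies came from 100-nucleotide paired-end sequencing of gene amplicons from the start population and each end population of pooled yeast strains with tRNA-Arg(CCU) gene variants at the native locus. Competition ran in YPD at 37°C for 24 hours in six replicates, genotypes needed ≥ 100 starting reads, and estimates < 0.5 were set to 0.5.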
For GUUCCGUUGGCGUAUUGAUAACGCGUUUCCCUCCCAAGGAAAAGACUGUGGGAUCGAGUCCCGUACGGAACG [A15U G18A C27U U35C G41A C49U U53A], the yeast fitness is 0.603.
With GUUCCGUUGGCGUAUUGGUAACGCGUCUCGCUCCUAAGGAGAAGACUGCAGGUUCGAGUCCCGUACGGAACG [A15U C30G G50A] the figure was not above 0.5; with GUUCCGUUGGCGUAUUGGUAACGCGUCUCCCUCGUAGGGCGAAGACUGCGGGUUCGAGUCCCGUACGGAACG [A15U C34G A37G A40C], 0.59; with GUUCCGUUGGCGUAUUGGUAACGCGUCUCCCUGCUAAGGAGAAGACUGCAGGUUCGAGUCCCGUACGGAACG [A15U C33G G50A], 0.625.
Turning to GUUCCGUUGGCGUAUUGGUAACGCGUCUCCCUCCUAAGGAGAAGAAUGCGGGAUCGAGUCCCGUACGGGACG [A15U C46A U53A A69G], the yeast fitness is not above 0.5.
Regarding GUUCCGUUGGCGUAUUGGUAACGCGUCUCCCUCGUAAGGAGAAGACUGCGGGUUUGAGUCCCGUACGGCACG [A15U C34G C55U A69C], the yeast fitness was not above 0.5.
In the case of GUUCCGUUGGCGUAUUGGUAACGCGUCUCCCUCGUAGGGCGAAGACUGCGGGUUCGAGUCCCGCACGGAACG [A15U C34G A37G A40C U64C] it was not above 0.5; in that of GUUCCGUUGGCGUAUUGGUAACGCGUCUCCUUCCACAGGAGAAGACUGCGGGAUCGAGUCCCGUACGGAACG [A15U C31U U35A A36C U53A], 0.625; in that of GUUCCGUUGGCGUAUUGCUAACGCGUCUCCCUCCUGCGGAGAAGACUGCAGGUUCGAGUCCCGUACGGAACG [A15U G18C A36G A37C G50A], not above 0.5.
In the case of GUUCCGUUGGCGUAUUGGUAACGCGUCUCCCUUCUAAGGAGAAGACUGCGGGUUCAAGUCCCGUACGGAACG [A15U C33U G56A] it was not above 0.5; in that of GUUCCGUUGGCGUAUUGGUAACGCGUCUCCAUCCUAAGGAGAAGACUGCGGGUCCGAGUCCCGUACGGAACG [A15U C31A U54C], not above 0.5.
As to GUUCCGUUGGCGUAUUGGUAACGCGUCUCCCUCCUAAGGAGAAGAGUGCGGGUUCGAGUCCCGUACGGAUCG [A15U C46G A70U], the yeast fitness was found to be 0.56.
In the case of GUUCCGUUGGCGUAUUGGUAACGCGUCUCCCUCCUAAGGAGAAGACUGUGGGUUCAAGUCGCGUACGGAACG [A15U C49U G56A C61G] it was not above 0.5; in that of GUUCCGUUGGCGUAUUGAUAACGCGUCUCCCUCCUAAGGCGACGAGUGCGGGUUCGAGUCCCGUACGGCACG [A15U G18A A40C A43C C46G A69C], not above 0.5; in that of GUUCCGUUGGCGUAUUGGUAACGCGUCUCCGUCCUAAGGAGAAGACUGCGGGAUUGAGUCCCGUACGUAACG [A15U C31G U53A C55U G68U], not above 0.5.
Take GUUCCGUUGGCGUAUUGGUAACGCGUCUCCCUCCUAAGGAGAAGACUGCGGGUUCGAGUCCCGUAUGGAUCG [A15U C66U A70U]: the yeast fitness was determined as 0.604.
With GUUCCGUUGGCGUAUUGGUAACGCGUCUCGCUCCUCAGGAGAAGACUGCGGGUUCGAGUAUCGUACGGAACG [A15U C30G A36C C60A C61U], the yeast fitness was not above 0.5.
With GUUCCGUUGGCGUAUUCGUAACGCGUCUCCCUCCUAUGGAGAAGACUGCGGGUUCGAGUCCCGUACGGAACG [A15U G17C A37U] the figure was not above 0.5.
In the case of GUUCCGUUGGCGUAUUCGUAACGCGUCUCCCUCCUAAGGAGAAGUCUGGGGGUUCGAGUCCCGUACGGAACG [A15U G17C A45U C49G] it was not above 0.5; in that of GUUCCGUUGGCGUAUUGGUAACGCGUCUCCCUGCUAAGGAGAAGACUGCGGGUUCGAGUCCCGUACGGAACG [A15U C33G], 0.551.
For GUUCCGUUGGCGUAUUGGUAACGCGUCUCCAUCCUAAGGAGAAGACUGGGGGUUCGAGUCCCGUCCGGAACG [A15U C31A C49G A65C], the yeast fitness is not above 0.5.
As for GUUCCGUUGGCGUAUUGGUAACGCGUCUCCGUGCUAAGGAGUAGACUGCGGGUUCGAGUCCCGUACGGAACG [A15U C31G C33G A42U], the yeast fitness is not above 0.5.
With GUUCCGUUGGCGUAUUGGUAACGCGUCUCCCUCGUAGGGCGAAGACUGCGGGUUCGAGUCCUGUUCGGAACG [A15U C34G A37G A40C C62U A65U] the figure was not above 0.5; with GUUCCGUUGGCGUAUUGAUAACGCGUGUCCCUCCUAAGGAGAAGACUGCGGGUUCCAGUCCCGUACGCAACG [A15U G18A C27G G56C G68C], not above 0.5.
Turning to GUUCCGUUGGCGUAUUGGUAACGCGUCUCCAUCCUAAGGAGAAGACUGCGGGUUCGAGUCCCGUACGGAACG [A15U C31A], the yeast fitness is 0.588.
GUUCCGUUGGCGUAUUGGUAACGCGUCUCCUUCCUAAGGAGAAGACUGCGGGUUCGAGUCCCGUACGGAACG [A15U C31U]: the yeast fitness was 0.707.
In the case of GUUCCGUUGGCGUAUUGGUAACGCGUCUCCGUCCUAAGGAGAAGACUGCGGGUUCGAGUCCCGUACGGAACG [A15U C31G] it was 0.676.
With GUUCCGUUGGCGUAUUGCUAACGCGUCUGCCUCCUAAGGAGAAGACUGCGGGUUCGAGUCCCGUACGGAACG [A15U G18C C29G] the figure was 0.571; with GUUCCGUUGGCGUAUUGGUAACGCGUCUCCCUCCUAAGGAGAAGACUGCGGGUUCGAGUCCGGUACGGAACG [A15U C62G], 0.646; with GUUCCGUUGGCGUAUUGGUAACGCGUCUCCCUCCUAAGGAGAAGACUGCGGGUUCGAGUCGCGUACGGAACG [A15U C61G], 0.582.
As for GUUCCGUUGGCGUAUUGGUAACGCGUCUCCCUCCUAAGGAGAAGACUGCGGGUUCGAGUCUCGUACGGAACG [A15U C61U], the yeast fitness was found to be 0.673.
With GUUCCGUUGGCGUAUUGGUAACGCGUCUCCCUCCUAAGGAGAAGACUGCGGGUUCGAGUCACGUACGGAACG [A15U C61A] the figure was 0.571.
Take GUUCCGUUGGCGUAUUGGUAACGCGUCUCCUUCCUAAGGAGAAGAGUGCGGGUUCGAGUCCCAUGCGGAUCG [A15U C31U C46G G63A A65G A70U]: the yeast fitness was not above 0.5.
For the variant GUUCCGUUGGCGUAUUGGUAACGCGUCUCCCUCAUAAGCCGAAGACUGCGGGUUCCAGUCGGGUACGCAACG [A15U C34A G39C A40C G56C C61G C62G G68C], the yeast fitness is 0.533.
GUUCCGUUGGCGUAUUAGUAACGCGUCUCCCUCCUAAGGAGAAGACUGCGGGUUCGAGUCCCGUACGGAACG [A15U G17A]: the yeast fitness was 0.707.
With GUUCCGUUGGCGUAUUGGUAACGCGUCUCCCUUCUGAGGAGAAGACUGCGGGUUCGAGUCCGGUACGGCACG [A15U C33U A36G C62G A69C] the figure was not above 0.5.
In the case of GUUCCGUUGGCGUAUUGGUAACGCGUCUCCUUCCUAAGGAGAAGACUGCGGAUUCGAGUCCCGUACGGAACG [A15U C31U G52A] it was 0.576; in that of GUUCCGUUGGCGUAUUGGUAACGCGUCUCGCUCUUAAGGAGAAGACUGCGGGUUCGAGUCCCGUAUGGACCG [A15U C30G C34U C66U A70C], 0.511.
